How the values were obtained:
[1] = melting temperature; fluorescence melt of hairpins on a sequencing array, two-state fit, raised by 9.35 °C to match UV melts; settings: sodium 0.088 M
Outline: (§1)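 Folding enthalpy and melting temperature were estimated with bootstrapped two-state fits and combined across four replicates by inverse-variance weighting, with fitted temperatures raised by 9.35 °C to match UV melts. The data were Cy3 fluorescence of library hairpins, with annealed Cy3 and quencher oligos, on a sequenced MiSeq flow cell in 50 mM Na-HEPES pH 8.0, 25 mM NaCl, imaged in 2.5 °C steps up to 60 °C and normalised to pre-quench Cy3 and control constructs.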

[2] = folding enthalpy; higher = less favourable; fluorescence melt of hairpins on a sequencing array, two-state fit; settings: sodium 0.088 M
Outline: as §1

Sequence | Tm [1] | folding enthalpy [2]
GGGTAGGGAAACTTACCC (((((.(....).))))) | 45.8 °C | -29.5 kcal/mol
GGGTATCGAAAGATCCCC (((.(((....))).))) | 50.2 °C | -22.7 kcal/mol
GGGTATCGAAAGATGCCC (((.(((....))).))) | 58.2 °C | -58.7 kcal/mol
GGGTATGAAAATACCC ((((((....)))))) | 57.6 °C | -35.4 kcal/mol
GGGTATGGAAACATACCC (((((((....))))))) | 62.6 °C | -44 kcal/mol
GGGTATGGAAACATATCC ((.((((....)))).)) | 44.2 °C | -39.3 kcal/mol
GGGTATGGAAACGTATCC ((.((.(....).)).)) | 30.5 °C | -19.8 kcal/mol
GGGTCACGAAAGTGCCC (((.(((....)))))) | 58.5 °C | -39.9 kcal/mol
GGGTCAGAAATGACCC ((((((....)))))) | 65.1 °C | -34.5 kcal/mol
GGGTCAGGAAACCGACCC (((((.(....).))))) | 52.7 °C | -37.3 kcal/mol
GGGTCCGAAAGGAAACCC ((((((....)))..))) | 50.2 °C | -22.8 kcal/mol
GGGTCCGAAAGGAAGCCC ((((((....)))..))) | 46.9 °C | -18.8 kcal/mol
GGGTCCGAAAGGACGCCC ((((((....)))..))) | 48.9 °C | -10.3 kcal/mol
GGGTCCGAAAGGATCCCC ((((((....)))..))) | 60.5 °C | -14.6 kcal/mol
GGGTCCGGAAACGAACCC ((((.((....)).)))) | 49 °C | -31.9 kcal/mol
GGGTCGACGAAAGTCCCC (((..(((....)))))) | 38.7 °C | -17.7 kcal/mol
GGGTCGGGAAACCGATCC ((.((((....)))).)) | 57.4 °C | -47.4 kcal/mol
GGGTCTCGAAAGAGCCC (((.(((....)))))) | 58.2 °C | -32 kcal/mol
GGGTCTCGAAAGAGGCCC (((.(((....))).))) | 67.7 °C | -29.1 kcal/mol

Sequence | Tm [1] | folding enthalpy [2]
GGGTCTGGAAACAGATCC ((.((((....)))).)) | 51.9 °C | -43.7 kcal/mol
GGGTGACGAAAGTCCCCC (((.(((....))).))) | 57.9 °C | -28.2 kcal/mol
GGGTGAGGAAACTTACCC ((((.((....)).)))) | 47.7 °C | -35.7 kcal/mol
GGGTGCGAAAGCAACCC ((((((....))).))) | 68.5 °C | -18.9 kcal/mol
GGGTGCGAAAGCATCCCC ((((((....)))..))) | 64.3 °C | -13.4 kcal/mol
GGGTGGCGAAAGCCCCCC (((.(((....))).))) | 65 °C | -17.4 kcal/mol
GGGTGGGGAAACCCGCCC (((.(((....))).))) | 67.3 °C | -33.6 kcal/mol
GGGTGTGAAAACACCC ((((((....)))))) | 69 °C | -34.4 kcal/mol
GGGTGTGGAAACATGCCC (((..((....))..))) | 47.7 °C | -28.4 kcal/mol
GGGTTACGAAAGTACCCC (((.(((....))).))) | 52.1 °C | -22.9 kcal/mol
GGGTTAGGAAACTAACTC (.(((((....))))).) | 42.3 °C | -25.8 kcal/mol
GGGTTATCGAAAGATCCC (((..(((....)))))) | 34.9 °C | -24.3 kcal/mol
GGGTTCCGAAAGGACCC (((.(((....)))))) | 58.1 °C | -31.6 kcal/mol
GGGTTCGAAAGAAAACCC ((((((....)))..))) | 42.2 °C | -23.8 kcal/mol
GGGTTCGAAAGAAATCCC ((((((....)))..))) | 33.6 °C | -21.3 kcal/mol
GGGTTCGAAAGAAGCCC ((((((....))).))) | 55.7 °C | -24.1 kcal/mol
GGGTTCGCGAAAGCGCCC (((..(((....)))))) | 43.6 °C | -15.3 kcal/mol
GGGTTCGGAAACGAATCC ((.((((....)))).)) | 53.7 °C | -44 kcal/mol
GGGTTCGGAAACGAGCTC (.(.(((....))).).) | 37.8 °C | -24 kcal/mol

From the array DNA melting data of Ke et al. (doi:10.1101/2024.01.08.574731)
